Calls of active or inactive are those of the source. The rule behind the calls is not given here. Where a SMILES comes first, the peptide text is derived from it. [ ]: non-standard residue; d: D form. A value given as a limit tells only on which side of the number the result lay.

A word on the IC50: it is the concentration at which inhibition is half-maximal. One may read the pKB as the negative decadic logarithm of the KB, by convention in mol/L. Low readings indicate a large KB, high ones a small KB.

Experiment [1] concerns the target T1, Endothelin receptor type B (Rattus norvegicus, UniProt P21451).
T1 sequence (P21451 whole entry): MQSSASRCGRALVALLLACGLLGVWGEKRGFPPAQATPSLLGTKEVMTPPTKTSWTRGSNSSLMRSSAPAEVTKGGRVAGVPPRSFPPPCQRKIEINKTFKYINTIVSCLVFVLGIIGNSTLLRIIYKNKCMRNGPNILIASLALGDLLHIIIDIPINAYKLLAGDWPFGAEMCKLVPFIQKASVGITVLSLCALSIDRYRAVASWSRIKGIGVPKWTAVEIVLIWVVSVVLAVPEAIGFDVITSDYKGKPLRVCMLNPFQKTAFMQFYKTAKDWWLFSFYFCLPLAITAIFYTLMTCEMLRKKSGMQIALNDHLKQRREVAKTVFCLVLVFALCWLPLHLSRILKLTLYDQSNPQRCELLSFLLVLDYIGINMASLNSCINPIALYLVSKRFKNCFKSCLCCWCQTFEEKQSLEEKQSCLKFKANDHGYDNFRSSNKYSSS
Kind of experiment: In vitro inhibition of [125I]ET1 binding to rat cerebellum Endothelin B receptor. Format: tissue-based. An outline of the steps: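 Rat cerebellum was homogenized in Tris/sucrose/EDTA buffer with protease inhibitors; the 40000g membrane pellet was used. Nonspecific binding was defined with 500 nM ET-1. IC50 by curve fitting; single experiment.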

For the next experiment, the target named is T2, Endothelin-1 receptor (Rattus norvegicus, UniProt P26684).
T2 sequence (P26684 whole entry): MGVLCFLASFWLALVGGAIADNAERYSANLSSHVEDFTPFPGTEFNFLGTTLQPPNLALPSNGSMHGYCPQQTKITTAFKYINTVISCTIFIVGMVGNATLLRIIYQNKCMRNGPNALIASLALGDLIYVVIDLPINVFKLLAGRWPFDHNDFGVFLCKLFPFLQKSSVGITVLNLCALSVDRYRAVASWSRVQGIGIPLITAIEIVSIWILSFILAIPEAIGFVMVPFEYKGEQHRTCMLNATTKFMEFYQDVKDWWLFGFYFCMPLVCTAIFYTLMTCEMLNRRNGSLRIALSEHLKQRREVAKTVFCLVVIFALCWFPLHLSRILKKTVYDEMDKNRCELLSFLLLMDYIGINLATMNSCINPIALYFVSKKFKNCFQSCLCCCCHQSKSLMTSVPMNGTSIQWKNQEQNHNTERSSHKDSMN
As to the kind of experiment: In vitro inhibition of [125I]ET1 binding to rat A10 cell Endothelin A receptor. It counts as cell-based. An outline of the steps:
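Rat A10 cells were harvested, washed in 50 mM Hepes pH 7.3 with 1 mM CaCl2 and 5 mM MgCl2, and frozen. Nonspecific binding was defined with 500 nM ET-1. IC50 came from curve fitting; mean of n ± SEM.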

For experiment [2], the species on record is Rattus norvegicus. As to the kind of experiment: Antagonism of ET-1 mediated contraction of isolated de-endothelialized rat aortic rings. Format: functional, Aorta.
The test system of experiment [3] is Rattus norvegicus. As to the kind of experiment: Effect of compound on ET-1 induced changes in diastolic blood pressure in the pithed rat pretreated with BQ 788 (3 mg/kg) at 75 uM/kg (iv) dose. It counts as functional, Artery. An outline of the steps:
(§1)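 Male Sprague-Dawley rats (250–350 g), isoflurane-anesthetized, pithed and artificially respired. Dosing via the jugular vein; blood pressure via carotid artery transducer. BQ 788 (3 mg/kg) and test compound given iv 10 min before a bolus ET-1 dose–pressor curve (0.01–10 nmol/kg). Fold rightward shift from vehicle measured at the ET-1 dose giving a 40 mmHg diastolic change. Mean of 4–6 rats.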

Experiment [4] relates to Rattus norvegicus. Kind of experiment: Effect of compound on ET-1 induced changes in diastolic blood pressure in the pithed rat pretreated with BQ 788 (3 mg/kg) at 7.5 uM/kg (iv) dose. Format: functional, Artery. Put shortly:
as §1

The test system of experiment [5] is Rattus norvegicus. As to the kind of experiment: Effect of compound on ET-1 induced changes in diastolic blood pressure in the pithed rat pretreated with BQ 788 (3 mg/kg) at 25 uM/kg (iv) dose. Format: functional, Artery. Put shortly: as §1
The subject of experiment [6] is Rattus norvegicus. Kind of experiment: Effect of compound on ET-1 induced changes in diastolic blood pressure in the pithed rat pretreated with BQ 788 (3 mg/kg) at 2.5 uM/kg (iv) dose; NS = Not significant. Format: functional, organism-based. Conditions: Artery. An outline of the steps:
as §1

In experiment [1], `Cc1ccccc1[C@H](CCC(=O)O)Oc1cc(OCc2ccsc2)ccc1C#N` gave an IC50 of 10000 nM.
Turning to `Cc1ccccc1C(CCC(=O)O)Oc1cc(OCc2ccsc2)ccc1C(=O)O` (stereo not drawn), the IC50 in experiment [1] is greater than 10000 nM; at Endothelin-1 receptor, 207 nM.
In the case of `Cc1ccccc1C(CCC(=O)O)C(=O)c1cccc(OCc2ccsc2)c1` (stereo not drawn), the half-inhibitory concentration (IC50) in experiment [1] was greater than 30000 nM; on Endothelin-1 receptor, 110 nM. Moreover, the pKB in the experiment filed under Rattus norvegicus [2] amounted to 5.7.
In turn, `Cc1ccccc1[C@@H](CCC(=O)O)Oc1cc(OCc2ccsc2)ccc1C#N` returned an IC50 in experiment [1] greater than 10000 nM. The same compound registered a pKB in the experiment listed under Rattus norvegicus [2] of 7.4.
At Endothelin-1 receptor, `CC(C)C[C@@H]1NC(=O)[C@@H](C(C)C)NC(=O)[C@@H]2CCCN2C(=O)[C@@H](CC(=O)O)NC(=O)[C@@H](Cc2c[nH]c3ccccc23)NC1=O` [BQ-123] (cyclo(L[dW][dD]P[dV])) gave an IC50 of 14 nM.
As for `Cc1ccccc1[C@@H](CCC(=O)O)Oc1cc(OCc2ccc3c(c2)OCO3)ccc1C#N`, the 50% inhibitory concentration (IC50) in experiment [1] was determined as 10000 nM; on Endothelin-1 receptor, 69 nM.
On to `Cc1ccccc1C(CCC(=O)O)Oc1cc(OCc2ccsc2)ccc1-c1cc[nH]n1` (stereo not drawn), for which the IC50 in experiment [1] came to 10000 nM; at Endothelin-1 receptor it was 20 nM.
For the compound `O=C(O)c1cc(-c2ccc(OCc3ccccc3)cc2OCc2ccccc2)n[nH]1`, the values for the IC50 (in experiment [1]; on Endothelin-1 receptor) were greater than 30000 nM and 1000 nM, respectively.
Regarding `Cc1ccccc1C(CCC(=O)O)Oc1cc(OCc2ccsc2)ccc1C(N)=O` (stereo not drawn), the IC50 in experiment [1] turned out to be 10000 nM; on Endothelin-1 receptor it was 29 nM.
For the compound `Cc1ccccc1C(CCC(=O)O)Oc1cc(OCc2ccsc2)ccc1-c1cc(C(=O)O)[nH]n1` (stereo not drawn), the IC50 in experiment [1] amounted to 3000 nM; at Endothelin-1 receptor it was 7 nM. Further, the pKB in the experiment filed under Rattus norvegicus [2] is recorded as 7.3.
Turning to `Cc1ccccc1C(CCC(=O)O)Oc1cc(OCc2ccsc2)ccc1-c1ccccn1` (stereo not drawn), the IC50 in experiment [1] came out at 10000 nM; at Endothelin-1 receptor, 40 nM.
For the compound `Cc1ccccc1C(CCC(=O)O)Oc1cc(OCc2ccsc2)ccc1-c1ncco1` (stereo not drawn), the IC50 came to 10000 nM in experiment [1] and 20 nM at Endothelin-1 receptor.
For the compound `Cc1ccccc1[C@@H](CCC(=O)O)Oc1cc(OCc2cnsc2)ccc1C#N`, the values for the IC50 (in experiment [1]; at Endothelin-1 receptor) were 10000 nM and 7 nM, respectively. This compound came in with a pKB in the experiment filed under Rattus norvegicus [2] of 7.3.
Consider `Cc1ccccc1[C@@H](CCC(=O)O)Oc1cc(OCc2cccnc2)ccc1C#N`, for which the Shift with Rattus norvegicus [3] was determined as 36.58; with Rattus norvegicus [4], 2.27; in the experiment on Rattus norvegicus [5], 10.48. In addition, the IC50 in experiment [1] was 10000 nM; on Endothelin-1 receptor, 5 nM. Moreover, the Shift entry in the experiment on Rattus norvegicus [6] was “inactive”.
For the compound `Cc1ccccc1C(CCC(=O)O)Oc1cccc(OCc2ccsc2)c1` (stereo not drawn), the IC50 in experiment [1] is greater than 30000 nM; on Endothelin-1 receptor, 871 nM.
As for `Cc1ccccc1[C@@H](CCC(=O)O)Oc1cc(OCc2ccncc2)ccc1C#N`, the IC50 in experiment [1] was 10000 nM; on Endothelin-1 receptor, 20 nM. This compound gave a pKB in the experiment filed under Rattus norvegicus [2] of 7.1.
Turning to `Cc1ccccc1C(CCC(=O)O)Oc1cc(OCc2ccsc2)ccc1C#N` (stereo not drawn), in experiment [1], the IC50 was found to be 5000 nM.
Regarding `CC(=O)c1ccc(OCc2ccsc2)cc1OC(CCC(=O)O)c1ccccc1C` (stereo not drawn), the IC50 came to 10000 nM in experiment [1] and 26 nM on Endothelin-1 receptor.
For `Cc1ccccc1C(CCC(=O)O)Oc1cc(OCc2ccsc2)ccc1-c1ncc[nH]1` (stereo not drawn), in that order: greater than 10000 nM and 163 nM.

The values are drawn from ChEMBL document CHEMBL1131032, “Selective endothelin A receptor antagonists. 3. Discovery and structure-activity relationships of a series of 4-phenoxybutanoic acid derivatives” (J Med Chem, 1998).
